Each structure is given as a SMILES string. Changes are numbered by the printed parent chain.
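Note: active if original authors judged signal statistically different from baseline.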

The target of the first assay is T1, OR1A2 (Homo sapiens) (UniProt Q9Y585).
T1 sequence (whole entry): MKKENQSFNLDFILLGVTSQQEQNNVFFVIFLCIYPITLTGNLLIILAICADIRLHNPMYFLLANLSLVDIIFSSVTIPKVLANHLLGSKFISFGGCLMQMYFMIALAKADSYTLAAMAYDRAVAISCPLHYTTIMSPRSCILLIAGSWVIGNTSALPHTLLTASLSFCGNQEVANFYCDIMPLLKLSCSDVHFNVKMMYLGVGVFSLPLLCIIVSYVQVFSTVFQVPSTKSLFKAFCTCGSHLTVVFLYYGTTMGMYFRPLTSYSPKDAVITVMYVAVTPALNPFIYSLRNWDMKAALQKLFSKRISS
As to conditions: stereoisomer not certain. In outline: (§1)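 Whether a receptor–molecule pair is responsive (active) rests on the original authors' judgment that its measured signal was statistically different from baseline. Pairs without that judgment are non-responsive (inactive). Sources used varied assay methods, commonly transient luciferase assays in mammalian cell lines.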
`CCC(S)C(C)CO` (centres undefined): the “odorant receptor agonist call” value was “inactive”.

Regarding `CCCCCC(S)C(C)CO` (centres undefined), the “odorant receptor agonist call” value is “inactive”.

With `CCC1OC(C)=C(O)C1=O` (centres undefined), the “odorant receptor agonist call” value was “inactive”.

For `CC1=C(O)C(=O)OC1C` (centres undefined), the “odorant receptor agonist call” value was “inactive”.

For the compound `CCCC(S)CCOC(C)=O` (centres undefined), the “odorant receptor agonist call” value is “inactive”.

As to `CCCCCCC=CCCC=O`, the “odorant receptor agonist call” value was “inactive”.

Regarding `CC1CCCCCCCCCCCCC(=O)C1` (centres undefined), the “odorant receptor agonist call” value is “inactive”.

As to `CCCCC(S)C(C)CO` (centres undefined), the “odorant receptor agonist call” value was “active”.

For the compound `Cc1cnc(C)c(C)n1`, the “odorant receptor agonist call” value is “inactive”.

`CCCCCC(=O)C(C)C(C)=O` (centres undefined): the “odorant receptor agonist call” value was “inactive”.

On to `CC(CO)CS` (centres undefined), for which the “odorant receptor agonist call” value is “inactive”.

Take `CCC1OC(=O)C(O)=C1C` (centres undefined): the “odorant receptor agonist call” value is “inactive”.

Consider `CC1=NC(C)C(C)S1` (centres undefined), for which the “odorant receptor agonist call” value was “inactive”.

As to `CC(=O)c1c(C)c([N+](=O)[O-])c(C(C)(C)C)c([N+](=O)[O-])c1C`, the “odorant receptor agonist call” value was “inactive”.

Turning to `CC1=C(O)C(=O)C(C)O1` (centres undefined), the “odorant receptor agonist call” value is “inactive”.

In a further assay the test system is T2, OR1A2 G256C W293C.
T2 sequence (whole entry): T1 sequence (whole entry) with G256C, W293C
As to conditions: stereoisomer not certain. In outline: as §1
On to `CCC1OC(C)=C(O)C1=O` (centres undefined), for which the “odorant receptor agonist call” value is “inactive”.

Turning to `CC1=C(O)C(=O)OC1C` (centres undefined), the “odorant receptor agonist call” value is “inactive”.

As to `CCCC(S)CCOC(C)=O` (centres undefined), the “odorant receptor agonist call” value is “inactive”.

`CCCCCCC=CCCC=O`: the “odorant receptor agonist call” value is “inactive”.

Take `Cc1cnc(C)c(C)n1`: the “odorant receptor agonist call” value is “inactive”.

In the case of `CCC1OC(=O)C(O)=C1C` (centres undefined), the “odorant receptor agonist call” value is “inactive”.

With `CC1=NC(C)C(C)S1` (centres undefined), the “odorant receptor agonist call” value is “inactive”.

Turning to `CC1=C(O)C(=O)C(C)O1` (centres undefined), the “odorant receptor agonist call” value was “inactive”.

Another assay has as its system T3, OR1B1.
T3 sequence (whole entry): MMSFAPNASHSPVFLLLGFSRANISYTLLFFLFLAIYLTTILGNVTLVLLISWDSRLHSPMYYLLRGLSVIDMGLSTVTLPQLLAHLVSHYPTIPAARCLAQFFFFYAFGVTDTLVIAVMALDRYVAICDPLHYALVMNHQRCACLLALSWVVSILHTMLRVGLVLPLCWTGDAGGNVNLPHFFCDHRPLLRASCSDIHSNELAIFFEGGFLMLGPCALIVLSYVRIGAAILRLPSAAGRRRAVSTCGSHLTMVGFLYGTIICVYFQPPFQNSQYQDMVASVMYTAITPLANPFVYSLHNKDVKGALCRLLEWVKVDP
The following applies: stereoisomer not certain. In outline: as §1
`CCC(S)C(C)CO` (centres undefined): the “odorant receptor agonist call” value is “inactive”.

Regarding `CCCCCC(S)C(C)CO` (centres undefined), the “odorant receptor agonist call” value is “inactive”.

Consider `CCC1OC(C)=C(O)C1=O` (centres undefined), for which the “odorant receptor agonist call” value was “inactive”.

Take `CC1=C(O)C(=O)OC1C` (centres undefined): the “odorant receptor agonist call” value is “inactive”.

`CCCC(S)CCOC(C)=O` (centres undefined): the “odorant receptor agonist call” value was “inactive”.

For `CCCCCCC=CCCC=O`, the “odorant receptor agonist call” value was “inactive”.

For the compound `CC1CCCCCCCCCCCCC(=O)C1` (centres undefined), the “odorant receptor agonist call” value is “inactive”.

Regarding `CCCCC(S)C(C)CO` (centres undefined), the “odorant receptor agonist call” value is “inactive”.

Take `Cc1cnc(C)c(C)n1`: the “odorant receptor agonist call” value was “inactive”.

Consider `CCCCCC(=O)C(C)C(C)=O` (centres undefined), for which the “odorant receptor agonist call” value was “inactive”.

As to `CC(CO)CS` (centres undefined), the “odorant receptor agonist call” value was “inactive”.

Take `CCC1OC(=O)C(O)=C1C` (centres undefined): the “odorant receptor agonist call” value is “inactive”.

Turning to `CC1=NC(C)C(C)S1` (centres undefined), the “odorant receptor agonist call” value was “inactive”.

With `CC(=O)c1c(C)c([N+](=O)[O-])c(C(C)(C)C)c([N+](=O)[O-])c1C`, the “odorant receptor agonist call” value is “inactive”.

`CC1=C(O)C(=O)C(C)O1` (centres undefined): the “odorant receptor agonist call” value is “inactive”.

The target in another assay is T4, OR1C1 (Homo sapiens) (UniProt Q15619).
T4 sequence (whole entry): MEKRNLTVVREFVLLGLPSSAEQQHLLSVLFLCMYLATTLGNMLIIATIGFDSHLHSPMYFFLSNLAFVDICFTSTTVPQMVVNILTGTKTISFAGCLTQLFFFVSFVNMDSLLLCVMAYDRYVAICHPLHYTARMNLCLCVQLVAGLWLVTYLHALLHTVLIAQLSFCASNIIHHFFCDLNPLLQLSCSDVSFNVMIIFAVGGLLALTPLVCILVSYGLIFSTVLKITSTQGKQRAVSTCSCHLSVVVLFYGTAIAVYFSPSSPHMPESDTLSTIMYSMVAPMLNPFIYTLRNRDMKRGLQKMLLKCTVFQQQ
As to conditions: stereoisomer not certain. In outline: as §1
For `CCC(S)C(C)CO` (centres undefined), the “odorant receptor agonist call” value was “inactive”.

With `CCCCCC(S)C(C)CO` (centres undefined), the “odorant receptor agonist call” value is “inactive”.

Regarding `CCC1OC(C)=C(O)C1=O` (centres undefined), the “odorant receptor agonist call” value is “inactive”.

For `CC1=C(O)C(=O)OC1C` (centres undefined), the “odorant receptor agonist call” value is “inactive”.

Turning to `CCCC(S)CCOC(C)=O` (centres undefined), the “odorant receptor agonist call” value is “inactive”.

For `CCCCCCC=CCCC=O`, the “odorant receptor agonist call” value was “inactive”.

`CC1CCCCCCCCCCCCC(=O)C1` (centres undefined): the “odorant receptor agonist call” value is “inactive”.

In the case of `CCCCC(S)C(C)CO` (centres undefined), the “odorant receptor agonist call” value was “inactive”.

Regarding `Cc1cnc(C)c(C)n1`, the “odorant receptor agonist call” value is “inactive”.

Take `CCCCCC(=O)C(C)C(C)=O` (centres undefined): the “odorant receptor agonist call” value is “inactive”.

`CC(CO)CS` (centres undefined): the “odorant receptor agonist call” value was “inactive”.

As to `CCC1OC(=O)C(O)=C1C` (centres undefined), the “odorant receptor agonist call” value is “inactive”.

For `CC1=NC(C)C(C)S1` (centres undefined), the “odorant receptor agonist call” value was “inactive”.

`CC(=O)c1c(C)c([N+](=O)[O-])c(C(C)(C)C)c([N+](=O)[O-])c1C`: the “odorant receptor agonist call” value is “inactive”.

For `O=c1ccc2ccccc2o1`, the “odorant receptor agonist call” value was “active”.

For the compound `CC1=C(O)C(=O)C(C)O1` (centres undefined), the “odorant receptor agonist call” value was “inactive”.
